# Results as given in ChEMBL document CHEMBL1139013, “Synthesis and biological evaluation of novel 9-substituted-8-hydroxyadenine derivatives as potent interferon inducers” (J Med Chem, 2006).
# How the values were obtained:
# Splenocyte [1] = assay: Induction of IFN in C3H/HeJ mouse splenocytes at 100 nM; type: functional
# Procedure, shortened: (§1)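 Mouse splenocytes are suspended at 2 × 10⁶ cells/mL in MEM with 5% fetal calf serum, penicillin and streptomycin. They are mixed 1:1 with compound (DMSO stock diluted 500-fold in medium) and cultured 18 h at 37 °C in 5% CO₂. Supernatants are filter-sterilized and stored at -80 °C. IFN (IU/mL) is measured by L929/vesicular stomatitis virus bioassay.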
# Splenocyte [2] = assay: Induction of IFN in C3H/HeJ mouse splenocytes at 30 nM; type: functional; procedure, shortened: as §1
# Splenocyte [3] = assay: Induction of IFN in C3H/HeJ mouse splenocytes at 10 nM; type: functional; procedure, shortened: as §1
# Mus musculus [4] = assay: Induction of IFN in BALB/c mice at 0.3 mg/kg, po; type: functional
# Splenocyte [5] = assay: Induction of IFN in C3H/HeJ mouse splenocytes at 3 nM; type: functional; procedure, shortened: as §1
# Mus musculus [6] = assay: Induction of IFN in BALB/c mice at 0.1 mg/kg, po; type: functional
# Mustela putorius furo [7] = assay: Emetic activities in ferret at 3 mg/kg, po; type: organism-based; parameters: dose 3 mg/kg, route oral; details: in vivo
# Procedure, shortened: (§2)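 Oral dosing of male ferrets (4 months old) with compound in 0.5% sodium carboxymethyl cellulose vehicle; doses 0.3-30 mg/kg, 5 animals per group. Animals housed singly, video-recorded continuously for 6 h. Tapes scored afterwards for presence or absence of vomiting; reported as number vomiting per group.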
# Cynomolgus monkey [8] = assay: Induction of IFN in cynomolgus monkey at 0.1 mg/kg, po; type: functional, Macaca fascicularis
# Cynomolgus monkey [9] = assay: Induction of IFN in cynomolgus monkey at 1 mg/kg, po; type: functional, Macaca fascicularis
# [10] = Cmax in ferret at 3 mg/kg, po; type: ADME, organism-based, Mustela putorius furo; parameters: dose 3 mg/kg, route oral; details: in vivo
# Procedure, shortened: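 Male ferrets, 4 months old, dosed orally with compound suspended in 0.5% sodium carboxymethyl cellulose. Blood (0.5 mL) drawn from jugular vein; serum separated at 1630g, 10 min, 4 °C, stored at -20 °C. Compound concentration measured by HPLC; maximum concentration reported in ng/mL.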
# Mustela putorius furo [11] = assay: Emetic activities in ferret at 0.3 mg/kg, po; type: organism-based; parameters: dose 0.3 mg/kg, route oral; details: in vivo; procedure, shortened: as §2
# Cynomolgus monkey [12] = assay: Induction of IFN in cynomolgus monkey at 0.3 mg/kg, po; type: functional, Macaca fascicularis
# Splenocyte [13] = assay: Induction of IFN in C3H/HeJ mouse splenocytes at 1 nM; type: functional; procedure, shortened: as §1
SMILES,Activity (Splenocyte [1]),Activity (Splenocyte [2]),Activity (Splenocyte [3]),Activity (Mus musculus [4]),Activity (Splenocyte [5]),Activity (Mus musculus [6]),other results
CCCCNc1nc(N)c2nc(O)n(Cc3cnccn3)c2n1,4.2 IU/ml,2.9 IU/ml,<0.5 IU/ml,,,,
CCCCNc1nc(N)c2nc(O)n(Cc3ccc(Cl)c(Cl)c3)c2n1,10 IU/ml,,0.8 IU/ml,136 IU/ml,<0.5 IU/ml,<5 IU/ml,
CCCCNc1nc(N)c2nc(O)n(Cc3ccc(-c4ccccc4)cc3)c2n1,3.4 IU/ml,0.5 IU/ml,,,,,
CCCCNc1nc(N)c2nc(O)n(Cc3cccc(C)c3)c2n1,5.5 IU/ml,3 IU/ml,<0.5 IU/ml,,,,
CCCCNc1nc(N)c2nc(O)n(Cc3ccc(Cl)s3)c2n1,7.2 IU/ml,11.3 IU/ml,8.9 IU/ml,484 IU/ml,<0.5 IU/ml,34 IU/ml,
Nc1nc(NCc2ccccc2)nc2c1nc(O)n2Cc1ccccc1,80.4 IU/ml,,44.4 IU/ml,398 IU/ml,<0.5 IU/ml,203 IU/ml,
CCCCNc1nc(N)c2nc(O)n(Cc3ccc(Cl)nc3Cl)c2n1,5.7 IU/ml,14.6 IU/ml,<0.5 IU/ml,,,42 IU/ml,
CCCCNc1nc(N)c2nc(O)n(Cc3ccc(OC)cc3)c2n1,2 IU/ml,4.7 IU/ml,6.5 IU/ml,933 IU/ml,<0.5 IU/ml,73 IU/ml,
CCCCNc1nc(N)c2nc(O)n(Cc3ccncc3)c2n1,4.3 IU/ml,11.9 IU/ml,4.2 IU/ml,,<0.5 IU/ml,21 IU/ml,
CCCCNc1nc(N)c2nc(O)n(Cc3ccc(F)cc3)c2n1,4.2 IU/ml,,12.8 IU/ml,313 IU/ml,<0.5 IU/ml,139 IU/ml,
CCOCc1nc2c(N)nc3ccccc3c2n1CC(C)(C)O [RESIQUIMOD],4 IU/ml,7 IU/ml,11 IU/ml,1714 IU/ml,2.8 IU/ml,1176 IU/ml,Activity (Mustela putorius furo [7]): Active; Activity (Cynomolgus monkey [8]): 7 IU/ml; Activity (Cynomolgus monkey [9]): 44037 IU/ml; Cmax [10]: 1180 ng/mL; Activity (Mustela putorius furo [11]): Active; Activity (Cynomolgus monkey [12]): 13 IU/ml; Activity (Splenocyte [13]): <0.5 IU/ml
CCCCNc1nc(N)c2nc(O)n(Cc3ccc(CCCC)cc3)c2n1,11 IU/ml,<0.5 IU/ml,,<5 IU/ml,,,
Nc1nc(NCc2ccncc2)nc2c1nc(O)n2Cc1ccccc1,9.1 IU/ml,3.9 IU/ml,2.2 IU/ml,73 IU/ml,<0.5 IU/ml,<5 IU/ml,
CCCCNc1nc(N)c2nc(O)n(Cc3ccc(OCc4ccccc4)cc3)c2n1,10.6 IU/ml,<0.5 IU/ml,,,,,
COCCNc1nc(N)c2nc(O)n(Cc3ccc(F)cc3)c2n1,8.3 IU/ml,4.8 IU/ml,<0.5 IU/ml,521 IU/ml,,54 IU/ml,
CCCCNc1nc(N)c2nc(O)n(Cc3ccc(O)cc3)c2n1,3.1 IU/ml,,12.4 IU/ml,20 IU/ml,<0.5 IU/ml,,
CCCCNc1nc(N)c2nc(O)n(Cc3ccc(F)c(F)c3)c2n1,7.1 IU/ml,14.7 IU/ml,6.4 IU/ml,338 IU/ml,<0.5 IU/ml,35 IU/ml,
CCCCNc1nc(N)c2nc(O)n(Cc3ccc([N+](=O)[O-])cc3)c2n1,2 IU/ml,4.5 IU/ml,11.6 IU/ml,444 IU/ml,<0.5 IU/ml,61 IU/ml,
CCCCNc1nc(N)c2nc(O)n(Cc3ccc(C)nc3Cl)c2n1,3.4 IU/ml,,8.4 IU/ml,,<0.5 IU/ml,<5 IU/ml,
COCCNc1nc(N)c2nc(O)n(Cc3ccccc3)c2n1,7.1 IU/ml,<0.5 IU/ml,,639 IU/ml,,44 IU/ml,
CCCCNc1nc(N)c2nc(O)n(Cc3ccccc3)c2n1,3.4 IU/ml,<0.5 IU/ml,,465 IU/ml,,113 IU/ml,
CCCCNc1nc(N)c2nc(O)n(Cc3ccccc3C)c2n1,3.6 IU/ml,3 IU/ml,<0.5 IU/ml,,,,

SMILES,Activity (Splenocyte [1]),Activity (Splenocyte [2]),Activity (Splenocyte [3]),Activity (Mus musculus [4]),Activity (Splenocyte [5]),Activity (Mus musculus [6]),other results
CCCCNc1nc(N)c2nc(O)n(Cc3ccc(C)cc3)c2n1,2 IU/ml,6.2 IU/ml,9.2 IU/ml,356 IU/ml,<0.5 IU/ml,28 IU/ml,
CCCCNc1nc(N)c2nc(O)n(CC3CCCCC3)c2n1,3.7 IU/ml,1.7 IU/ml,<0.5 IU/ml,,,,
CCCCNc1nc(N)c2nc(O)n(Cc3ccc(N(C)C)nc3)c2n1,2.7 IU/ml,5.1 IU/ml,9.4 IU/ml,,4.9 IU/ml,<5 IU/ml,Activity (Splenocyte [13]): <0.5 IU/ml
CCCCNc1nc(N)c2nc(O)n(Cc3cccc4ccccc34)c2n1,15.4 IU/ml,34 IU/ml,2.2 IU/ml,39 IU/ml,<0.5 IU/ml,<5 IU/ml,
CCCCNc1nc(N)c2nc(O)n(CC(C)(C)O)c2n1,0.6 IU/ml,<0.5 IU/ml,,<5 IU/ml,,,
CCCCNc1nc(N)c2nc(O)n(Cc3ccc4ccccc4c3)c2n1,17.4 IU/ml,7.1 IU/ml,<0.5 IU/ml,<5 IU/ml,,,
CCCCNc1nc(N)c2nc(O)n(Cc3cccnc3C)c2n1,3 IU/ml,8.3 IU/ml,12.8 IU/ml,,<0.5 IU/ml,,
CCCCNc1nc(N)c2nc(O)n(CCc3ccccc3)c2n1,<0.5 IU/ml,,,,,,
CCCCNc1nc(N)c2nc(O)n(Cc3ccc(C(C)(C)C)cc3)c2n1,13 IU/ml,4.4 IU/ml,<0.5 IU/ml,<5 IU/ml,,,
CCCCNc1nc(N)c2nc(O)n(Cc3ccccn3)c2n1,9.1 IU/ml,7.4 IU/ml,<0.5 IU/ml,<5 IU/ml,,,
CCCCNc1nc(N)c2nc(O)n(Cc3cccnc3)c2n1,8.1 IU/ml,16.6 IU/ml,32.5 IU/ml,327 IU/ml,1.6 IU/ml,76 IU/ml,Activity (Splenocyte [13]): <0.5 IU/ml
CCCCNc1nc(N)c2nc(O)n(Cc3ccc(C(F)(F)F)cc3)c2n1,15.2 IU/ml,10.7 IU/ml,2.9 IU/ml,276 IU/ml,<0.5 IU/ml,8 IU/ml,
CCCCNc1nc(N)c2nc(O)n(Cc3cncc(C)c3)c2n1,4.6 IU/ml,2.1 IU/ml,2.4 IU/ml,,1.9 IU/ml,,Activity (Splenocyte [13]): <0.5 IU/ml
CCCCNc1nc(N)c2nc(O)n(Cc3ccccc3Cl)c2n1,4.5 IU/ml,2 IU/ml,<0.5 IU/ml,,,,
CCCCNc1nc(N)c2nc(O)n(Cc3cccnc3Cl)c2n1,5 IU/ml,16.3 IU/ml,3.7 IU/ml,94 IU/ml,<0.5 IU/ml,<5 IU/ml,
CCCCNc1nc(N)c2nc(O)n(CC(C)C)c2n1,4.1 IU/ml,<0.5 IU/ml,,,,,
Nc1nc(NCc2ccccc2)nc2c1nc(O)n2Cc1ccc(F)cc1,4.5 IU/ml,<0.5 IU/ml,,<5 IU/ml,,,
CCCCNc1nc(N)c2nc(O)n(Cc3cccc(Cl)c3)c2n1,4.4 IU/ml,2.8 IU/ml,<0.5 IU/ml,,,,
Nc1nc(NCc2ccncc2)nc2c1nc(O)n2Cc1ccc(F)cc1,5.2 IU/ml,,11.1 IU/ml,492 IU/ml,<0.5 IU/ml,19 IU/ml,
CCCCNc1nc(N)c2nc(O)n(Cc3cnccc3Cl)c2n1,4.2 IU/ml,<0.5 IU/ml,,,,,
CCCCNc1nc(N)c2nc(O)n(Cc3ccc(Cl)cc3)c2n1,7.4 IU/ml,8.2 IU/ml,8.5 IU/ml,219 IU/ml,<0.5 IU/ml,7 IU/ml,
